Results taken from ChEMBL document CHEMBL1139058, “Synthesis, in vitro and in silico evaluation of l-tyrosine containing PPARalpha/gamma dual agonists” (2007).

Experiments:
[1] = target: T1, Peroxisome proliferator-activated receptor alpha (Homo sapiens) (UniProt Q07869); experiment: Agonist activity at human PPARalpha in HEK293T cells at 50 uM by GAL4 transactivation assay relative to WY-14643; type: functional, cell-based; conditions: HEK-293T
T1 sequence (whole entry): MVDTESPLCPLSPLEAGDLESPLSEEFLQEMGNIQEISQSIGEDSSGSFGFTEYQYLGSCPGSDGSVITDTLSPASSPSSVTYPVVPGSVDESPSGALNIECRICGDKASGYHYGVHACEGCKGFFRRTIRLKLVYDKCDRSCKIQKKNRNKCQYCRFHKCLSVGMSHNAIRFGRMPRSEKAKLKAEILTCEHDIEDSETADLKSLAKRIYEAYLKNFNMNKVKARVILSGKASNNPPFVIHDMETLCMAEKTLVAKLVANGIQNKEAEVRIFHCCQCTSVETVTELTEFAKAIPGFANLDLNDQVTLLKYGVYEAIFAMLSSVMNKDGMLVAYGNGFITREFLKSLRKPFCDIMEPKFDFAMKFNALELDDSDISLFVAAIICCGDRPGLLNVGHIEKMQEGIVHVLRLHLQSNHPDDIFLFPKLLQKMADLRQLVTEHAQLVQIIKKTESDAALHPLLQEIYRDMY
Outline: (§1)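 HEK 293T cells grown in DMEM-10% FBS at 37 °C, 5% CO2, then plated at 50–60% confluence in DMEM with 10% delipidated FBS one day before Superfect transfection. Reagent removed after 3 h. At 42 h post-transfection, cells moved to phenol red-free DMEM-DFBS and treated 18 h with compound or vehicle. Cells lysed, luciferase measured, expressed as fold activation over untreated cells.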

[2] = Agonist activity at human PPARgamma 1 in HEK293T cells at 50 uM by GAL4 transactivation assay relative to rosiglitazone; type: functional, HEK-293T; outline: as §1

Compound: O=C(C1=C(N[C@@H](Cc2ccc(OCCOc3cccc4[nH]c5ccccc5c34)cc2)C(=O)O)CCCC1)c1ccccc1
- Activity [1]: 1.2
- Activity [2]: 11.2

Compound: COC(=O)[C@H](Cc1ccc(OCCn2c3ccccc3c3ccccc32)cc1)NC1=C(C(=O)c2ccccc2)CCCC1
- Activity [1]: 0.5
- Activity [2]: 3

Compound: COC(=O)[C@H](Cc1ccc(OCCOc2ccc3c(c2)[nH]c2ccccc23)cc1)N/C(C)=C\C(=O)c1ccccc1
- Activity [1]: 1.9
- Activity [2]: 1.8

Compound: C/C(=C/C(=O)c1ccccc1)N[C@@H](Cc1ccc(OCCOc2ccc3c(c2)[nH]c2ccccc23)cc1)C(=O)O
- Activity [1]: 2
- Activity [2]: 4.2

Compound: O=C(C1=C(N[C@@H](Cc2ccc(OCCn3c4ccccc4c4ccccc43)cc2)C(=O)O)CCCC1)c1ccccc1
- Activity [1]: 1
- Activity [2]: 8.4

Compound: C/C(=C/C(=O)c1ccccc1)N[C@@H](Cc1ccc(OCCOc2cc(C(F)(F)F)nc3c(C(F)(F)F)cccc23)cc1)C(=O)O
- Activity [1]: 1.1
- Activity [2]: 2.3

Compound: C/C(=C/C(=O)c1ccccc1)N[C@@H](Cc1ccc(OCCc2ccc(C(F)(F)F)cc2)cc1)C(=O)O
- Activity [1]: 0.3
- Activity [2]: 0.7

Compound: C/C(=C/C(=O)c1ccccc1)N[C@@H](Cc1ccc(OCCOc2ccc(C(=O)c3ccc(Cl)cc3)cc2)cc1)C(=O)O
- Activity [1]: 2.8
- Activity [2]: 22.6

Compound: C/C(=C/C(=O)c1ccccc1)N[C@@H](Cc1ccc(OCCOc2cccc3[nH]c4ccccc4c23)cc1)C(=O)O
- Activity [1]: 4.6
- Activity [2]: 48.2

Compound: C/C(=C/C(=O)c1ccccc1)N[C@@H](Cc1ccc(OCCn2c3ccccc3c3ccccc32)cc1)C(=O)O
- Activity [1]: 1.4
- Activity [2]: 1.7

Compound: C/C(=C/C(=O)c1ccccc1)N[C@@H](Cc1ccc(OCCCOc2cccc3[nH]c4ccccc4c23)cc1)C(=O)O
- Activity [1]: 5.1
- Activity [2]: 15.1

Compound: COC(=O)[C@H](Cc1ccc(OCCOc2cccc3[nH]c4ccccc4c23)cc1)NC1=C(C(=O)c2ccccc2)CCCC1
- Activity [1]: 1.4
- Activity [2]: 4.7

Compound: COC(=O)[C@H](Cc1ccc(OCCn2c3ccccc3c3ccccc32)cc1)N/C(C)=C\C(=O)c1ccccc1
- Activity [1]: 1.2
- Activity [2]: 1.9
